Rows were chosen to be rich in hits. Some 2.3% of all compounds tested hit in one or more screens of this group.
TRPC6 act: activators of mouse TRPC6 channel; HEK293-TRPC6 membrane potential dye fluorescence; active compounds read high; hit rate 0.13% among 310,000; B-score at 10 µM; Q61143;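 active = B-score of the integrated fluorescence ratio above library mean plus 3 SD, and starting fluorescence ratio within library mean plus 5 SD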;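 note: higher score means more depolarization so channel activation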
Target sequence (Q61143 whole entry, looked up): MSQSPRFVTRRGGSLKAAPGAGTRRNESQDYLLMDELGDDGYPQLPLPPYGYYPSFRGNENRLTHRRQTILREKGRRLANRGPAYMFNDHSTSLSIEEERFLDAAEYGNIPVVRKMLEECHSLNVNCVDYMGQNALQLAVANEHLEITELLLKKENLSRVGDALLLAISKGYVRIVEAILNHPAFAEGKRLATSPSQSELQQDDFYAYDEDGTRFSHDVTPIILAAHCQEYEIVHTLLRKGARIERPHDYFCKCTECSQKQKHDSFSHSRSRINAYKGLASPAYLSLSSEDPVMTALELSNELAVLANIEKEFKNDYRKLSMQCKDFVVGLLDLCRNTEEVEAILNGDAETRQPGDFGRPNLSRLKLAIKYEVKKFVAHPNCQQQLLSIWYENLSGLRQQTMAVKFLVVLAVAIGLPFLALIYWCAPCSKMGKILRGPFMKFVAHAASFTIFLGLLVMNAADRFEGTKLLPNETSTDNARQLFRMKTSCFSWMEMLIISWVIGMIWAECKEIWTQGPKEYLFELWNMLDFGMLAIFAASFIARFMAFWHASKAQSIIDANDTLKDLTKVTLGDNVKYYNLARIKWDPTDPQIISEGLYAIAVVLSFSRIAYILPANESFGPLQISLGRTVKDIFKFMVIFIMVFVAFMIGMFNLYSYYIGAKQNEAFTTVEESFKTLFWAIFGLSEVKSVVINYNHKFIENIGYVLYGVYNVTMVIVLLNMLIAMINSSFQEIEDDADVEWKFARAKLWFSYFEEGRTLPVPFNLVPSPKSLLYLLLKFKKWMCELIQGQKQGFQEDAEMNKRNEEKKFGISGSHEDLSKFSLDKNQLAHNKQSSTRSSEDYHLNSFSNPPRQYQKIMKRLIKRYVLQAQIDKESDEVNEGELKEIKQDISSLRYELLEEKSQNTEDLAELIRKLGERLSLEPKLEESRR
TRPC6 inhibitor: blocks the mouse TRPC6 cation channel. B-score at 10 µM. AID 2553. hit rate 1.1% among 310,000. Q61143. HEK293-TRPC6, membrane potential dye, ACh-evoked depolarization; active compounds read low;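 active = B-score under library mean minus 3 SD, initial fluorescence not abnormally high, positive integrated signal ratio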;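 note: B-score derived from integrated fluorescence ratio over the kinetic read; more negative B-score means stronger inhibition of depolarization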
TRPC4 act: opens the mouse TRPC4 cation channel; HEK293 TRPC4beta/mu-opioid, Fluo4 calcium fluorescence; active compounds read high; hit rate 0.49% among 310,000; AID 2237; B-score at 10 µM;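 active = B-score above 5 SD of library B-scores, and initial fluorescence ratio not above library mean plus 5 SD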;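 note: positive B-score marks a calcium rise read as TRPC4 activation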
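System – HEK293 cells stably co-expressing mouse TRPC4beta and mu-opioid receptor · Signal – Fluo4 calcium-sensitive dye fluorescence, kinetic, 1 Hz baseline · Benchmarks – buffer (low) and maximal DAMGO (high) · Read-out – B score of integrated fluorescence ratio per well · Incubation – dye loading 45 min room temperature, 110 s kinetic read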
TRPC4 PAM: TRPC4 (mouse) allosteric potentiation; Q9QUQ5; HEK293 TRPC4beta/mu-opioid, DAMGO EC20, Fluo-4 Ca2+ flux; active compounds read high; B-score at 10 µM; hit rate 0.42% among 310,000; AID 2227;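 active = B-score of calcium response area above 5 SD of library B-scores, with initial fluorescence ratio within 5 SD of library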;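 note: B-score of integrated fluorescence ratio over time as area under calcium response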
TRPC4 inh: blocks the mouse TRPC4 cation channel; B-score at 10 µM; HEK293 TRPC4beta/mu-opioid, DAMGO-evoked Fluo4 calcium flux; active compounds read low; Q9QUQ5; hit rate 0.39% among 300,000;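 active = B-score over 3 SD under the library average, no early fluorescence shift, positive overall ratio signal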
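Assay system: HEK293 cells with stable TRPC4beta plus mu-opioid receptor expression. Dosing: single dose. Measured by: Fluo4 Ca2+ flux fluorescence. Also added: DAMGO in two steps, submaximal then maximal. Read-out: B score from integrated Fluo4 fluorescence ratio.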
HEK293 MPD ctr: checks TRPC6 modulator effects in parental HEK293 cells; membrane potential dye fluorescence; membrane potential signal change, % at 10 µM; shares compounds with TRPC6 inhibitor; hit rate 51% among 2,400; AID 488924;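 active = membrane potential signal moves up or down beyond 5 SD from buffer-only wells, on both duplicate plates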
HEK293 MPD ctr 2: parental HEK293 nonspecific activity of TRPC6 modulators, second screen. shares compounds with TRPC6 inhibitor. hit rate 14% among 2,400. inhibition, % at 10 µM. membrane potential dye fluorescence; after compound, maximal acetylcholine stimulation;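 active = membrane potential signal drops by more than 5 SD from the mean control signal, in both duplicate plates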;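 note: plate controls were acetylcholine ECmax control wells for no effect and buffer only wells for full effect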
TRPC4/MOR mod: selectivity of TRPC6 modulators against mouse TRPC4; shares compounds with TRPC6 inhibitor; HEK293 TRPC4/mu-opioid, membrane potential fluorescence; percent change from control (negative = decrease, positive = increase), % at 10 µM; hit rate 69% among 2,400; AID 488927;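 active = membrane potential signal moved up or down beyond 5 SD of buffer control wells, in both duplicate plates, actives on both sides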;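 note: plate controls were assay buffer wells for no effect and DAMGO maximal-effect wells for full effect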
TRPC4/MOR inh 2: mouse TRPC4 off-target activity of TRPC6 modulators, second screen; hit rate 55% among 2,400; inhibition, % at 10 µM; HEK293 TRPC4/mu-opioid, membrane potential dye fluorescence; stimulated with maximal-effect DAMGO; shares compounds with TRPC6 inhibitor; AID 488928;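 active = drop in membrane potential signal beyond 5 SD of the control wells in both duplicate plates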;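 note: TRPC4 counter screen for TRPC6 hits run under conditions tuned for TRPC6 not TRPC4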
TRPC6 block conf: confirmation of mouse TRPC6 inhibitors; shares compounds with TRPC6 inhibitor; HEK293-TRPC6, membrane potential dye, ACh-evoked depolarization; inhibition, % at 10 µM; hit rate 43% among 3,300; AID 488960;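 active = fluorescence ratio falls more than 5 SD below the full-stimulation control mean, in both duplicate runs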;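 note: integrated fluorescence ratio of peak minus minimum over baseline after agonist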
TRPC6 act confirm: confirmation of mouse TRPC6 activators; HEK293-TRPC6 membrane potential dye fluorescence, FDSS; activation, % at 10 µM; shares compounds with TRPC6 inhibitor; hit rate 11% among 2,800; AID 488961;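 active = ratio signal rise beyond 5 SD above unstimulated control wells' mean, seen in both duplicate runs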;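 note: plate controls were buffer EC0 wells for no effect and acetylcholine ECmax response for full effect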
Numbers without * were called inactive; i = inactive; nt = not tested or not shown.

SMILES	TRPC6 act	TRPC6 inhibitor	TRPC4 act	TRPC4 PAM	TRPC4 inh	HEK293 MPD ctr	HEK293 MPD ctr 2	TRPC4/MOR mod	TRPC4/MOR inh 2	TRPC6 block conf	TRPC6 act confirm
CN(C)CCNC(=O)c1sc2nc(-c3ccccc3)cc(C(F)(F)F)c2c1N	16*	i	83*	i	i	312%*	i	57%*	45%*	nt	144%*
Cc1c(C(=O)N2CCCCC2)c(S(=O)(=O)Nc2ccc(F)cc2F)c(C)n1C	i	i	i	i	i	nt	nt	nt	nt	nt	nt
O=C(CCN1C(=O)C2CCCCC2C1=O)N1CCN(S(=O)(=O)c2ccccc2)CC1 (configuration not stated)	i	i	i	i	i	nt	nt	nt	nt	nt	nt
Fc1cccc(Cc2noc(CN3CCCN(C4Cc5ccccc5C4)CC3)n2)c1	i	-5.1*	i	i	i	202%*	i	28%*	70%*	46%*	nt
C=CC[C@@H]1C=C(C)C[C@H](C)C[C@H](OC)[C@H]2O[C@@](O)(C(=O)C(=O)N3CCCC[C@H]3C(=O)O[C@H](/C(C)=C/[C@@H]3CC[C@@H](O)[C@H](OC)C3)[C@H](C)[C@@H](O)CC1=O)[C@H](C)C[C@@H]2OC	i	i	i	i	i	nt	nt	nt	nt	nt	nt
CC(C)(C)n1nnnc1C(c1cc2cc3c(cc2[nH]c1=O)OCCO3)N1CCSCC1 (configuration not stated)	i	-5.2*	i	i	i	i	i	i	i	52%*	nt
COP(=O)(OC)c1nc(-c2ccc([N+](=O)[O-])cc2)oc1N1CCCCC1	19*	-7.1*	i	i	i	618%*	198%*	120%*	51%*	84%*	230%*
N=c1c2c3c(sc2ncn1Nc1ccccc1)CCC3	i	-5.3*	i	i	i	i	i	-8.5%*	52%*	51%*	i
O=C(NCc1cc([N+](=O)[O-])ccc1O)c1cc(-c2ccncc2)nc2ccccc12	i	i	i	i	i	nt	nt	nt	nt	nt	nt
OC(C#CCN1CCCC1)c1ccccc1 (configuration not stated)	i	i	i	i	i	nt	nt	nt	nt	nt	nt
Cc1ccn2c(NC(=O)C(C)(C)Oc3ccc(Cl)cc3)c(-c3cccs3)nc2c1	i	-8.8*	i	i	i	-120%*	i	-26%*	88%*	58%*	i
COc1ccc(S(=O)(=O)NNc2nc(C)cc(C)n2)cc1Br	i	i	i	i	i	nt	nt	nt	nt	nt	nt
Cc1ccc(S(=O)(=O)NCc2cn3ccccc3n2)c(C)c1	i	i	i	i	i	nt	nt	nt	nt	nt	nt
Cc1sc2cc(-c3cccc([N+](=O)[O-])c3)c(-c3cccc([N+](=O)[O-])c3)c[n+]2c1C	i	-6.7*	i	i	i	-332%*	96%*	-54%*	66%*	74%*	i
CCOC(=O)c1c(C)n(C)c2ccc(O)c(CN3CCC(C)CC3)c12	i	-9.4*	i	i	i	-140%*	i	-18%*	73%*	64%*	i
CN(C)CCCNc1cc(-c2ccccc2)nc2cc(-c3cccc(F)c3)nn12	i	-5.1*	i	i	i	i	i	-11%*	50%*	46%*	i
Cc1c2c(n3c(nc4ccccc43)c1C#N)N(CCCN(C)C)CC2	i	-8.3*	i	i	i	-314%*	98%*	-56%*	62%*	68%*	i
CC(=O)[C@@]1(O)C(C)CC2C3C=C(C)C4=Cc5c(cnn5-c5ccccc5)C[C@]4(C)C3C(O)C[C@@]21C (some centres not stated)	i	-6.4*	i	i	i	i	i	i	i	i	nt
CN1CCN(c2ccc(Cl)cc2NC(=O)c2ccc(=O)n(C)n2)CC1	i	-9*	i	i	i	-340%*	68%*	-59%*	54%*	52%*	i
COc1cccc(OCc2cc(C(=O)N(Cc3ccccc3)CC3CC3)no2)c1	i	-5.2*	i	i	i	131%*	i	26%*	i	i	nt
O=C(Oc1ccccc1F)c1ccc2c(=O)n3c(nc2c1)CCC3	i	i	i	i	i	nt	nt	nt	nt	nt	nt
Cc1nnc(Nc2ccccn2)c2ccccc12	i	-5.7*	i	i	i	-219%*	58%*	-36%*	46%*	63%*	i
CCC(=O)c1ccc2c(c1)N(CCCN(C)C)c1ccccc1S2	i	-6.1*	i	i	i	-232%*	72%*	-38%*	81%*	70%*	i
NCCCNC(=O)c1ccc(/C=N/O)nc1	i	i	i	i	i	nt	nt	nt	nt	nt	nt
Cc1cccn2c(CNC3CCCc4ccccc43)c(C(=O)N3CCCCC3)nc12 (configuration not stated)	i	-8*	i	i	i	420%*	75%*	92%*	55%*	74%*	nt
Cc1cccc(NS(=O)(=O)c2cccc(C(=O)N3CCN(S(=O)(=O)c4ccccc4)CC3)c2)c1	13*	-13*	i	i	i	i	i	i	i	110%*	132%*
CC(C)OC(=O)c1c(N)n(CCCN2CCOCC2)c2nc3ccccc3nc12	i	i	i	i	i	nt	nt	nt	nt	nt	nt
Cc1ccccc1C(=O)NCC(=O)OC1CCCCC1=O (configuration not stated)	i	i	i	i	i	nt	nt	nt	nt	nt	nt
Oc1ccc(/C=N/Nc2cc(N3CCOCC3)nc(N3CCOCC3)n2)cc1O	i	i	i	i	i	nt	nt	nt	nt	nt	nt
Cc1ccn2c(=O)c(C(=O)NCCCN3CCCCC3C)c(O)nc2c1 (configuration not stated)	i	-5.3*	i	i	i	-274%*	70%*	-44%*	56%*	76%*	i

Compound activity (PubChem)
